CHRM4 antagonist: antagonists of human muscarinic M4 receptor (CHRM4); 360,000 compounds, 0.73% hits; CHO-hM4 cells, ACh EC80, Fluo-8 calcium fluorescence; AID 624125; inhibition, % at 3 µM;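 active = inhibition above its plate's cutoff, the mean inhibition of sample wells plus 3 SD, cut at about 27% in these data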
CHRM4 PAM: CHRM4 positive allosteric modulation; CHO-K1 hM4/Gqi5, Fluo-8 calcium fluorescence, ACh EC20; 0% = ACh EC20, 100% = maximal ACh; activation, % at 3 µM; 360,000 compounds, 0.4% hits;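 active = activation above its plate's cutoff, the mean activation of sample wells plus 3 SD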
M4 ag: agonists of human muscarinic M4 receptor (CHRM4). P08173. 360,000 compounds, 0.14% hits. activation, % at 3 µM. CHO-K1 hM4/Gqi5, Fluo-8 calcium fluorescence; vehicle 0%, full acetylcholine response 100%. AID 624127;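 active = activation above the run mean over all test wells plus 3 SD, cut at about 32% in these data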;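 also: peak over basal fluorescence ratio per well then scaled between controls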
M5 PAM: CHRM5 positive allosteric modulation. P08912. CHO-K1 hM5, Fluo-8 calcium, ACh EC20 PAM; 0% = ACh EC20, 100% = ACh EC100. activation, % at 3 µM. 360,000 compounds, 0.3% hits. AID 624038;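 active = activation above the run cutoff, the mean activation of all test compounds plus 3 SD, cut at about 18% in these data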
Target sequence (P08912 whole entry, looked up): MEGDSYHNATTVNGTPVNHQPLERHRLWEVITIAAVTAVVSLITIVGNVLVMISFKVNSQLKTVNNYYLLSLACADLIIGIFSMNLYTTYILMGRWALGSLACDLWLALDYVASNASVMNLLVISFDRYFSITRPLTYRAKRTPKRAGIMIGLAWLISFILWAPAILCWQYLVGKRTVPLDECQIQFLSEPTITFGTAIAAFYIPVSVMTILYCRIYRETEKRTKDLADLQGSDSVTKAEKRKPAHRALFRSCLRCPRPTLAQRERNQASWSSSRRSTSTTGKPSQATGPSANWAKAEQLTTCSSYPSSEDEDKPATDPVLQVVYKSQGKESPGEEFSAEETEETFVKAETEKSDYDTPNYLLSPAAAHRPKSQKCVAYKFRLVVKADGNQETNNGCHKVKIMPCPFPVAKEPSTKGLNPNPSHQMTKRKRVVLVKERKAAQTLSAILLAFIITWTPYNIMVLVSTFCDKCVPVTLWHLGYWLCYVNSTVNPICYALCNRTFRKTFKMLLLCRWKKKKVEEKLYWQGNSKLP
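Replicates: One well per compound, no replicates | System: Human M5 receptor in CHO-K1 cells | Benchmarks: Low control EC20 acetylcholine (0%), high control EC100 acetylcholine (100%) | Probe or stimulus: Acetylcholine, EC20 level | Times: Fluo-8 loading 80 min at 37 °C plus 30 min room temperature | Signal: Intracellular calcium via Fluo-8 fluorescence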
M5 ag: CHRM5 agonism in calcium assay; P08912; CHO-K1 hM5 cells, Fluo-8 calcium fluorescence; 0% DMSO wells, 100% maximal acetylcholine response; activation, % at 3 µM; 360,000 compounds, 0.19% hits; AID 624037;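 active = activation above the run's mean over test compounds plus 3 SD, cut at about 23% in these data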;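 also: signal is peak over basal fluorescence ratio across the kinetic read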
M5 antag: antagonists of human muscarinic M5 receptor (CHRM5). CHO-hM5 cells, Fluo-8 calcium fluorescence, ACh EC80. AID 624040. 360,000 compounds, 0.59% hits. P08912. inhibition, % at 3 µM;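 active = inhibition above a per-plate cutoff, the mean of that plate's test compounds plus 3 SD, cut at about 27% in these data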
A number is an active result; i = inactive. Rows were chosen to be rich in hits. Some 1.9% of all compounds tested hit in one or more screens of this group.

SMILES	CHRM4 antagonist	CHRM4 PAM	M4 ag	M5 PAM	M5 ag	M5 antag
CC1(c2ccccc2)NC(=O)N(CC(=O)NNC(=O)c2cccc(Cl)c2)C1=O (stereo unspecified)	i	i	i	i	i	i
Cc1ccc(S(=O)(=O)Oc2ccc(/C=N/N=C3/NC(=O)C(CC(=O)O)S3)cc2)cc1[N+](=O)[O-] (stereo unspecified)	i	i	i	i	i	i
CCOC(=O)C1CCN(CC(O)COc2ccc(S(=O)(=O)N3CCCC3)cc2[N+](=O)[O-])CC1 (stereo unspecified)	i	i	i	i	i	i
Cc1cccc(C)c1OCCCCN1CCNCC1	i	i	i	i	i	i
O=C(CCNS(=O)(=O)c1ccccc1)N1CCCCCC1	i	28.2	i	i	i	i
CCOC(=O)/C(CCC[N+](C)(CC)CC)=N\O	i	i	i	i	i	60
Cc1ccccc1S(=O)(=O)NC(=O)C1(C)CCN1C(=O)CC1CCCC1 (stereo unspecified)	i	i	i	i	i	i
CC(C)(C)c1ccc(S(=O)(=O)N2C=CC(C(F)(F)F)=NCC2)cc1	i	i	i	i	i	i
COc1ccc(N2C(=O)CS(=O)C(c3ccccc3)C2=O)cc1 (stereo unspecified)	i	i	i	i	i	i
Cc1cc(F)ccc1C(O)c1ncc(-c2cccc3ccccc23)[nH]1 (stereo unspecified)	i	i	i	i	i	i
COc1ccc(NS(=O)(=O)c2cc(NC(=O)c3ccc(=O)[nH]c3)ccc2N2CCCC2)cc1	i	i	i	i	i	i
Cc1ccccc1OCC(=O)OCC(=O)NC1CCCC1	i	i	i	i	i	i
COc1ccc(CCNC(=O)c2cccc(NS(=O)(=O)c3ccccc3F)c2)cc1OC	i	i	i	i	i	i
COc1ccc(S(=O)(=O)N2CCCOC2CNC(=O)C(=O)NCc2ccncc2)cc1 (stereo unspecified)	i	i	i	i	i	i
O=C(Nc1cccc(C(F)(F)F)c1)c1ccc(-c2ccc(F)c(F)c2)c2ccoc12	i	i	i	i	i	i
COc1cccc(CNC(=O)C2CCC(=O)N(CC3CCCCC3)C2)c1OC (stereo unspecified)	i	i	i	i	i	i
O=C(NCC(O)c1nc2ccccc2[nH]1)c1cc2ccccc2[nH]1 (stereo unspecified)	i	i	i	i	i	i
COC(=O)Cc1ccc(OC2(C)CCN(Cc3ccccc3)C2)cc1 (stereo unspecified)	63	i	i	i	i	i
O=C(CCN1CCc2ccccc2C1)Nc1ccccc1	i	i	i	35	i	i
O=C(NNc1ccnc2cc(Cl)ccc12)C1CCCCC1	i	i	i	i	i	31
Cc1cccc(NC(=S)NN2CCN(C)CC2)c1C	i	i	i	i	i	i
COc1ccc(C(=O)NC(=S)NNC(=O)c2ccccc2C)cc1	i	i	122.6	i	59.3	27.6
CC1CCC2C(=O)N(c3ccc(NC4CCN(Cc5ccccc5)CC4)c([N+](=O)[O-])c3)C(=O)C2C1 (stereo unspecified)	29	i	i	i	i	i
C=CC(O)(C#CCN(CC)CC)c1ccccc1 (stereo unspecified)	i	i	i	i	i	i
Cc1cc(C)cc(NC(=O)NCc2c(-c3ccccc3)noc2C)c1	i	i	i	i	i	i
SMILES	CHRM4 antagonist	CHRM4 PAM	M4 ag	M5 PAM	M5 ag	M5 antag
CCOC(=O)Cc1csc(SCC(=O)Nc2cc(Cl)ccc2Oc2ccccc2)n1	44.7	i	i	i	i	i
CNC[C@@H]1Oc2cc(Br)ccc2S(=O)(=O)N([C@H](C)CO)C[C@@H]1C	i	i	i	i	i	i
N#C/C(=C\c1ccc(O)c([N+](=O)[O-])c1)c1nc2ccccc2s1	i	i	i	i	i	30.7
CCOc1ccc2c(c1)N(C(=O)CN1C(=O)CCC1=O)C(C)(C)C=C2C	i	i	i	i	i	i
O=C(N/N=C/c1ccco1)c1cccc([N+](=O)[O-])c1	i	28	i	i	i	i
COc1ccc(C(CNC(=O)c2cccc(S(=O)(=O)N3CCc4ccccc43)c2)N(C)C)cc1 (stereo unspecified)	i	i	i	i	i	i
O=C1C2CSCN2C(=O)CN1CCCN1CCN(C(c2ccccc2)c2ccccc2)CC1 (stereo unspecified)	32.0	i	i	i	i	i
COC(=O)[C@@H]1C[C@@]2(O)[C@H](O)[C@H](O)[C@H](O)C[C@H]2N1Cc1cc(F)ccc1F	i	28	i	i	i	i
O=C(CCCCCn1c(=S)[nH]c2ccc(Br)cc2c1=O)NCC1CCCO1 (stereo unspecified)	i	i	i	i	i	i
COc1ccccc1NC(=O)c1cc2cc(Br)ccc2cc1O	28	i	33	i	i	37
CCn1cc(C=O)c2cc(S(=O)(=O)N3CCOCC3)ccc21	26.4	i	i	i	i	i
CC(Oc1cccc2ccccc12)C(=O)N/N=C/c1cccnc1 (stereo unspecified)	i	22	i	i	i	i
COC(=O)[C@]12CCCCC=C1N(CCc1ccc(OC)c(OC)c1)C(=O)[C@H](CC(=O)NCc1ccccc1)C2	i	i	i	i	i	i
Cc1cc(OCC(=O)Nc2ccncc2)c(C)cc1Br	i	i	i	i	i	33.7
CN(C)CCCn1c(=O)n(CCc2ccccc2)c(=O)c2c3c(sc21)CCCCC3	i	i	i	i	i	i
CC1CCC2(CC1)NC(=O)N(NC(=O)c1ccc(OC(C)C)cc1)C2=O (stereo unspecified)	i	i	i	i	i	i
O=S(=O)(Nc1ccc(N2CCOCC2)cc1)c1cc(Cl)ccc1Cl	i	i	i	18	i	i
CCN1/C(=C/c2ccc3cc(C)cc(C)c3[n+]2CC)Sc2cc(C)ccc21	i	i	i	i	i	31.1
C=CCN1C(=O)C2(OCCCO2)c2cc(C)ccc21	i	i	i	20	i	i
CCC1CCCCN1CCCNC(=O)Cn1ncc2c(C)n(Cc3ccccc3Cl)c(C)c2c1=O (stereo unspecified)	28	i	i	i	i	i
O=C(C[C@H]1C/C=C\C[C@H](Cc2ccc(F)cc2)C(=O)O[C@@H](c2ccccc2)CNC1=O)N[C@H](CO)Cc1ccccc1	i	i	39.4	i	i	i
CC1CCC(NS(=O)(=O)c2ccc(N3CCCC3=O)cc2)CC1 (stereo unspecified)	32	i	i	i	i	i
NC(=O)[C@@H]1CCOc2c(I)cc([N+](=O)[O-])cc2C(=O)N[C@@H](CO)C(=O)NCC(=O)N1	i	i	i	21	i	i
COc1ccc(NC(=S)N(CCCN2CCCCC2)Cc2cccs2)cc1	40	i	i	i	i	i
Cc1c(C(=O)OCC(=O)NCCN2C(=O)CSC2=O)cccc1[N+](=O)[O-]	i	i	i	i	i	i
